Experimental data: ChEMBL document CHEMBL1649293, “Susceptibilities of human cytomegalovirus clinical isolates and other herpesviruses to new acetylated, tetrahalogenated benzimidazole D-ribonucleosides” (Antimicrob Agents Chemother, 2009)
Active and inactive are the calls of the source. The rule behind the calls is not given here.

Assays:
[1] = Cytotoxicity against rat Rat2 cells after 8 days by XTT assay; assay type: cell-based
Procedure, shortened: (§1)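 XTT cell-proliferation read-out after 8 days of exposure at 37°C to varied drug concentrations. Absorbance was read at 492 nm against 650 nm reference, 4 h after adding XTT labeling mixture. CC50 was determined.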

Human betaherpesvirus 5 [2] = assay: Antiviral activity against ganciclovir-sensitive HCMV infected in HFF assessed as formation of viral capsid type A at 10 uM measured after 72 hrs postinfection by electron microscopy; assay type: functional
Procedure, shortened: (§2)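 HFF (1 × 10^6) infected with GCV-sensitive or GCV-resistant clinical isolates at MOI 1, with or without 10 μM compound. Cells fixed 72 h p.i., embedded, thin-sectioned, and examined by transmission EM at 120 kV. Nuclear A, B and C capsids counted.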

Human alphaherpesvirus 3 = assay: Antiviral activity against VZV OKA infected in HFF assessed as viral plaque formation at 5 uM after 8 days by microscopy relative to control; assay type: functional
Procedure, shortened: (§3)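 Plaque reduction with compound at a single concentration of 5 μM. After infection, plaques were counted under a microscope, and inhibition was expressed relative to untreated infected cells.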

Human betaherpesvirus 5 [3] = assay: Antiviral activity against ganciclovir-sensitive HCMV infected in HFF assessed as formation of viral capsid type C at 10 uM measured after 72 hrs postinfection by electron microscopy; assay type: functional; procedure, shortened: as §2
Human alphaherpesvirus 1 = assay: Antiviral activity against Herpes simplex virus 1 KOS infected in HFF assessed as viral plaque formation at 5 uM after 8 days by microscopy relative to control; assay type: functional; procedure, shortened: as §3
[4] = Cytotoxicity against mouse NIH/3T3 cells after 8 days by XTT assay; assay type: cell-based, NIH3T3; procedure, shortened: as §1
[5] = Selectivity index, ratio of CC50 for HFF to EC50 for ganciclovir-sensitive HCMV infected in HFF
Human betaherpesvirus 5 [6] = assay: Antiviral activity against ganciclovir-resistant HCMV infected in HFF assessed as formation of viral capsid type C at 10 uM measured after 72 hrs postinfection by electron microscopy; assay type: functional; procedure, shortened: as §2
[7] = Cytotoxicity against HFF after 8 days by XTT assay; assay type: cell-based; conditions: human, HFF cells
Procedure, shortened: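 XTT proliferation assay: HFF seeded at 5 × 10^4/well were exposed to a range of drug concentrations for 8 days at 37°C. XTT labeling mixture was then added for 4 h, and absorbance was read at 492 nm (reference 650 nm). CC50 was derived.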

Human betaherpesvirus 5 [8] = assay: Antiviral activity against ganciclovir-sensitive HCMV infected in HFF assessed as formation of viral capsid type B at 10 uM measured after 72 hrs postinfection by electron microscopy; assay type: functional; procedure, shortened: as §2
Human betaherpesvirus 5 [9] = assay: Antiviral activity against ganciclovir-resistant HCMV infected in HFF assessed as reduction in viral plaque formation after 8 days by microscopy; assay type: functional, organism-based; conditions: Human betaherpesvirus 5, 192 h
Procedure, shortened: (§4)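 HFF (1 × 10^5/well) infected with GCV-sensitive or GCV-resistant clinical isolates at MOI 0.01. After 1 h, inoculum replaced by methyl cellulose overlay with DMEM, 3% FCS and compound dilutions in duplicate. Incubation 8 days at 37°C, then crystal violet staining and plaque counting by microscope. EC50 derived relative to untreated cells.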

[10] = Selectivity index, ratio of CC50 for HFF to EC50 for ganciclovir-resistant HCMV infected in HFF
Procedure, shortened: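 CC50 in HFF (5 × 10^4/well) after 8 days at 37°C with drug dilutions, read by XTT (4 h, A492 with 650 nm reference). EC50 from 8-day plaque reduction in HFF infected with GCV-resistant clinical isolate at MOI 0.01 under methyl cellulose, duplicates, crystal violet staining.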

[11] = tested on: Murid betaherpesvirus 1 (mouse cytomegalovirus); assay: Antiviral activity against MCMV Smith infected in NIH 3T3 assessed as viral plaque formation at 5 uM after 8 days by microscopy relative to control
Human betaherpesvirus 5 [12] = assay: Antiviral activity against HCMV AD169 infected in HFF assessed as viral plaque formation at 5 uM after 8 days by microscopy relative to control; assay type: functional; procedure, shortened: as §3
Human betaherpesvirus 5 [13] = assay: Antiviral activity against ganciclovir-resistant HCMV infected in HFF assessed as formation of viral capsid type A at 10 uM measured after 72 hrs postinfection by electron microscopy; assay type: functional; procedure, shortened: as §2
Human betaherpesvirus 5 [14] = assay: Antiviral activity against ganciclovir-resistant HCMV infected in HFF assessed as formation of viral capsid type B at 10 uM measured after 72 hrs postinfection by electron microscopy; assay type: functional; procedure, shortened: as §2
Human betaherpesvirus 5 [15] = assay: Antiviral activity against ganciclovir-sensitive HCMV infected in HFF assessed as reduction in viral plaque formation after 8 days by microscopy; assay type: functional, organism-based; conditions: Human betaherpesvirus 5, 192 h; procedure, shortened: as §4
Human betaherpesvirus 5 [16] = assay: Antiviral activity against ganciclovir-resistant HCMV infected in HFF assessed as cleavage of viral DNA concatemer at 10 uM measured after 72 hrs postinfection by […]; assay type: functional, organism-based
Human betaherpesvirus 5 [17] = assay: Antiviral activity against ganciclovir-sensitive HCMV infected in HFF assessed as cleavage of viral DNA concatemer at 10 uM measured after 72 hrs postinfection by […]; assay type: functional, organism-based
Procedure, shortened: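 HFF (1 × 10^6) infected with a GCV-sensitive clinical isolate at MOI 1 and treated with 10 μM compound. DNA was isolated 72 h p.i. and run by pulsed-field electrophoresis on 1% low-melting agarose (15–110 s pulses, 150 V, 27 h). Unit-length versus concatemeric DNA was viewed by ethidium bromide staining. Mock- and AD169-infected cells served as controls.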

Human betaherpesvirus 5 [18] = assay: Antiviral activity against ganciclovir-resistant HCMV infected in HFF assessed as cleavage of viral DNA concatemer at 30 uM measured after 72 hrs postinfection by […]; assay type: functional, organism-based
Human betaherpesvirus 5 [19] = assay: Antiviral activity against ganciclovir-sensitive HCMV infected in HFF assessed as cleavage of viral DNA concatemer at 30 uM measured after 72 hrs postinfection by […]; assay type: functional, organism-based
Procedure, shortened: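 HFF (1 × 10^6) infected with a GCV-sensitive clinical isolate at MOI 1 in the presence of 30 μM compound. DNA was harvested at 72 h p.i. and separated by PFGE in 1% low-melting agarose (15–110 s, 150 V, 27 h). Cleavage into unit-length genomes was judged after ethidium bromide staining.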

SMILES	CC50 at 192 h [1] [µM]	Activity (Human betaherpesvirus 5 [2]) [%]	Activity (Human alphaherpesvirus 3) [%]	Activity (Human betaherpesvirus 5 [3]) [%]	Activity (Human alphaherpesvirus 1) [%]	CC50 at 192 h [4] [µM]	Ratio CC50/EC50 [5]	Activity (Human betaherpesvirus 5 [6]) [%]	CC50 at 192 h [7] [µM]	Activity (Human betaherpesvirus 5 [8]) [%]	EC50 (Human betaherpesvirus 5 [9]) [µM]	Ratio CC50/EC50 [10]	Activity [11] [%]	Activity (Human betaherpesvirus 5 [12]) [%]	Activity (Human betaherpesvirus 5 [13]) [%]	Activity (Human betaherpesvirus 5 [14]) [%]	EC50 (Human betaherpesvirus 5 [15]) [µM]	other results
OC[C@H]1O[C@@H](n2c(Br)nc3cc(Cl)c(Cl)cc32)[C@H](O)[C@@H]1O	136	13.6	31.6	21.4	46.6	88.1	896	31.2	314	67.2	0.47	667	41.6	0.34	13.8	55	0.35	
CC(=O)OC[C@H]1O[C@@H](n2c(Cl)nc3c(Cl)c(Cl)c(Cl)cc32)[C@H](OC(C)=O)[C@@H]1OC(C)=O	19.2	10.5	31.1	13.3		39.6	202	29.9	66.7	76.4	0.15	445	68.3	0.25	8.6	61.5	0.34	Activity (Human betaherpesvirus 5 [16]): Active; Activity (Human betaherpesvirus 5 [17]): Active
CC(=O)OC[C@H]1O[C@@H](n2c(Br)nc3c(Cl)c(Cl)c(Cl)cc32)[C@H](OC(C)=O)[C@@H]1OC(C)=O	14.5	10.7	26.1	28.8	76.6	15.1	121	24	27.9	60.5	0.5	55.8	70.8	0.42	15.3	60.7	0.33	Activity (Human betaherpesvirus 5 [18]): Active; Activity (Human betaherpesvirus 5 [19]): Active
